Test results as given in ChEMBL document CHEMBL1142201, “Tolerance to the glycopeptides vancomycin and teicoplanin in coagulase-negative staphylococci” (2007).

Experiments:
Type in all cases: functional
[1] = system: Staphylococcus lugdunensis; test: Reduction of vancomycin-tolerant Staphylococcus lugdunensis 111A53 isolate assessed as bacterial counts at 5 times MIC after 24 hrs by time-kill curve method
Summary of the method: (§1)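 CLSI time-kill in 50 ml Mueller-Hinton broth, mean starting inoculum 5.6 log10 CFU/ml. Vancomycin or teicoplanin at 5×, 10× or 20× the agar-dilution MIC. Viable counts taken before and 6 and 24 h after antibiotic addition; samples diluted 10-fold and plated in duplicate on prewarmed blood agar. Change reported as mean log CFU/ml.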

[2] = system: Staphylococcus lugdunensis; test: Antibacterial activity against coagulase-negative Staphylococcus lugdunensis ATCC 43809 assessed as bacterial counts at 10 times MIC after 24 hrs
Summary of the method: (§2)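 CLSI time-kill in 50 ml Mueller-Hinton broth. Mean starting inoculum 5.6 log10 CFU/ml; vancomycin or teicoplanin at 10× MIC, with MIC from CLSI agar dilution. Counts taken just before and 6 and 24 h after antibiotic addition: samples diluted 10-fold to avoid carryover and plated in duplicate on prewarmed blood agar. Result given as Δlog CFU/ml; each strain run in duplicate.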

[3] = system: Staphylococcus lugdunensis; test: Ratio of MBC to MIC against teicoplanin-tolerant Staphylococcus lugdunensis 111A91 isolate
Summary of the method: (§3)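 MBC/MIC by CLSI broth method, starting inoculum between 10^5 and 10^6 CFU/ml in Mueller-Hinton broth. Vancomycin and teicoplanin tested; S. aureus ATCC 25923 quality control included in each assay. Three separate assays, each ratio reported individually.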

[4] = system: Staphylococcus lugdunensis; test: Reduction of vancomycin-tolerant Staphylococcus lugdunensis 111A53 isolate assessed as bacterial counts at 5 times MIC after 6 hrs by time-kill curve method; summary of the method: as §1
[5] = system: Staphylococcus lugdunensis; test: Antibacterial activity against coagulase-negative Staphylococcus lugdunensis ATCC 49576 assessed as bacterial counts at 10 times MIC after 6 hrs; summary of the method: as §2
[6] = system: Staphylococcus lugdunensis; test: Antibacterial activity against coagulase-negative Staphylococcus lugdunensis isolate assessed as bacterial counts at 10 times MIC after 6 hrs; summary of the method: as §2
[7] = system: Staphylococcus lugdunensis; test: Antibacterial activity against coagulase-negative Staphylococcus lugdunensis 111A223 isolate assessed as bacterial counts at 10 times MIC after 6 hrs; summary of the method: as §2
[8] = system: Staphylococcus lugdunensis; test: Antibacterial activity against coagulase-negative Staphylococcus lugdunensis 111A229 isolate assessed as bacterial counts at 10 times MIC after 6 hrs; summary of the method: as §2
[9] = system: Staphylococcus lugdunensis; test: Antibacterial activity against coagulase-negative Staphylococcus lugdunensis 111A53 isolate assessed as bacterial counts at 10 times MIC after 24 hrs; summary of the method: as §2
[10] = system: Staphylococcus lugdunensis; test: Reduction of teicoplanin-tolerant Staphylococcus lugdunensis 111A91 isolate assessed as bacterial counts at 10 times MIC after 24 hrs by time-kill curve method; summary of the method: as §1
[11] = system: Staphylococcus lugdunensis; test: Reduction of teicoplanin-tolerant Staphylococcus lugdunensis 111A91 isolate assessed as bacterial counts at 20 times MIC after 6 hrs by time-kill curve method; summary of the method: as §1
[12] = system: Staphylococcus lugdunensis; test: Antibacterial activity against coagulase-negative Staphylococcus lugdunensis 111A53 isolate assessed as bacterial counts at 10 times MIC after 6 hrs; summary of the method: as §2
[13] = system: Staphylococcus lugdunensis; test: Antibacterial activity against coagulase-negative Staphylococcus lugdunensis isolate assessed as bacterial counts at 10 times MIC after 24 hrs; summary of the method: as §2
[14] = system: Staphylococcus lugdunensis; test: Reduction of teicoplanin-tolerant Staphylococcus lugdunensis 111A91 isolate assessed as bacterial counts at 10 times MIC after 6 hrs by time-kill curve method; summary of the method: as §1
[15] = system: Staphylococcus lugdunensis; test: Ratio of MBC to MIC against vancomycin-tolerant Staphylococcus lugdunensis 111A53 isolate; summary of the method: as §3
[16] = system: Staphylococcus lugdunensis; test: Reduction of vancomycin-tolerant Staphylococcus lugdunensis 111A53 isolate assessed as bacterial counts at 10 times MIC after 6 hrs by time-kill curve method; summary of the method: as §1
[17] = system: Staphylococcus lugdunensis; test: Reduction of teicoplanin-tolerant Staphylococcus lugdunensis 111A91 isolate assessed as bacterial counts at 5 times MIC after 24 hrs by time-kill curve method; summary of the method: as §1
[18] = system: Staphylococcus lugdunensis; test: Antibacterial activity against coagulase-negative Staphylococcus lugdunensis 111A91 isolate assessed as bacterial counts at 10 times MIC after 24 hrs; summary of the method: as §2
[19] = system: Staphylococcus lugdunensis; test: Reduction of vancomycin-tolerant Staphylococcus lugdunensis 111A53 isolate assessed as bacterial counts at 10 times MIC after 24 hrs by time-kill curve method; summary of the method: as §1
[20] = system: Staphylococcus lugdunensis; test: Antibacterial activity against coagulase-negative Staphylococcus lugdunensis 111A223 isolate assessed as bacterial counts at 10 times MIC after 24 hrs; summary of the method: as §2
[21] = system: Staphylococcus lugdunensis; test: Antibacterial activity against coagulase-negative Staphylococcus lugdunensis ATCC 43809 assessed as bacterial counts at 10 times MIC after 6 hrs; summary of the method: as §2
[22] = system: Staphylococcus lugdunensis; test: Reduction of teicoplanin-tolerant Staphylococcus lugdunensis 111A91 isolate assessed as bacterial counts at 20 times MIC after 24 hrs by time-kill curve method; summary of the method: as §1
[23] = system: Staphylococcus lugdunensis; test: Antibacterial activity against coagulase-negative Staphylococcus lugdunensis 111A229 isolate assessed as bacterial counts at 10 times MIC after 24 hrs; summary of the method: as §2
[24] = system: Staphylococcus lugdunensis; test: Antibacterial activity against coagulase-negative Staphylococcus lugdunensis ATCC 49576 assessed as bacterial counts at 10 times MIC after 24 hrs; summary of the method: as §2
Staphylococcus [25] = test: Antibacterial activity against coagulase-negative Staphylococcus assessed as bacterial counts at 10 times MIC after 6 hrs; summary of the method: as §2
[26] = system: Staphylococcus lugdunensis; test: Reduction of teicoplanin-tolerant Staphylococcus lugdunensis 111A91 isolate assessed as bacterial counts at 5 times MIC after 6 hrs by time-kill curve method; summary of the method: as §1
Staphylococcus [27] = test: Antibacterial activity against coagulase-negative Staphylococcus assessed as bacterial counts at 10 times MIC after 24 hrs; summary of the method: as §2
[28] = system: Staphylococcus lugdunensis; test: Antibacterial activity against coagulase-negative Staphylococcus lugdunensis 111A91 isolate assessed as bacterial counts at 10 times MIC after 6 hrs; summary of the method: as §2
[29] = system: Staphylococcus lugdunensis; test: Reduction of vancomycin-tolerant Staphylococcus lugdunensis 111A53 isolate assessed as bacterial counts at 20 times MIC after 6 hrs by time-kill curve method; summary of the method: as §1
[30] = system: Staphylococcus lugdunensis; test: Reduction of vancomycin-tolerant Staphylococcus lugdunensis 111A53 isolate assessed as bacterial counts at 20 times MIC after 24 hrs by time-kill curve method; summary of the method: as §1

SMILES: CN[C@H](CC(C)C)C(=O)N[C@H]1C(=O)N[C@@H](CC(N)=O)C(=O)N[C@H]2C(=O)N[C@H]3C(=O)N[C@H](C(=O)N[C@H](C(=O)O)c4cc(O)cc(O)c4-c4cc3ccc4O)[C@H](O)c3ccc(c(Cl)c3)Oc3cc2cc(c3O[C@@H]2O[C@H](CO)[C@@H](O)[C@H](O)[C@H]2O[C@H]2C[C@](C)(N)[C@H](O)[C@H](C)O2)Oc2ccc(cc2Cl)[C@H]1O [VANCOMYCIN]
- log10CFU/ml [1]: -1.72
- deltalog10CFU/ml [2]: -2.18
- Ratio [3]: 64
- log10CFU/ml [4]: -0.05
- deltalog10CFU/ml [5]: -1.38
- deltalog10CFU/ml [6]: -1.17
- deltalog10CFU/ml [7]: -0.67
- deltalog10CFU/ml [8]: -2.24
- deltalog10CFU/ml [9]: -1.94
- log10CFU/ml [10]: -3.53
- log10CFU/ml [11]: -0.56
- deltalog10CFU/ml [12]: -0.31
- deltalog10CFU/ml [13]: -4.1
- log10CFU/ml [14]: -0.31
- Ratio [15]: 8
- log10CFU/ml [16]: -0.31
- log10CFU/ml [17]: -3.9
- deltalog10CFU/ml [18]: -3.53
- log10CFU/ml [19]: -1.94
- deltalog10CFU/ml [20]: -1.65
- deltalog10CFU/ml [21]: -0.21
- log10CFU/ml [22]: -2.83
- deltalog10CFU/ml [23]: -2.42
- deltalog10CFU/ml [24]: -3.91
- deltalog10CFU/ml (Staphylococcus [25]): -2.98
- log10CFU/ml [26]: -1.16
- deltalog10CFU/ml (Staphylococcus [27]): -4.8
- deltalog10CFU/ml [28]: -0.31
- log10CFU/ml [29]: -0.07
- log10CFU/ml [30]: -1.74
